# Measurements taken from ChEMBL document CHEMBL1131410, “Synthesis and biological evaluation of 4-chloro-3, 5-dinitrobenzotrifluoride analogues as antileishmanial agents” (J Med Chem, 1998).
# Tests used:
# [1] = Partition coefficient (logP); assay type: physicochemical; conditions: octanol/water
# [2] = test system: Leishmania donovani; assay: In vitro inhibition of Leishmania donovani parasite; assay type: functional, organism-based
# Method in brief: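 L. donovani MHOM/SD/62/1S-CL2D axenic amastigote-like forms, seeded at 10^6 cells/mL in amastigote medium with or without drug (DMSO at most 1.25% v/v). Incubated 72 h at 37 °C, humid 5% CO2. A tetrazolium-type Cell Titer reagent was then added for a further 8–12 h and absorbance read at 490 nm. IC50 fitted by a four-parameter log dose-response equation.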
# [3] = test system: Cricetinae gen. sp.; assay: Percent suppression of parasitaemia was measured in vivo against Visceral Leishmania donovani in hamsters at 52 mg/kg of dosage level.; assay type: functional, Cricetulus griseus
# Method in brief: (§1)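 Hamsters, six per group, infected intracardially with 1.0×10^7 L. donovani Khartoum amastigotes from donor hamster spleens. Dosed intramuscularly for 4 consecutive days starting day 3 post-infection and screened blind. On day 7 the animals were sacrificed and total parasite number per liver was counted. Result expressed as % suppression of parasitemia.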
# [4] = test system: Cricetinae gen. sp.; assay: Percent suppression of parasitaemia was measured in vivo against Visceral Leishmania donovani in hamsters at 13 mg/kg of dosage level.; assay type: functional, Cricetulus griseus; method in brief: as §1
# [5] = test system: Cricetinae gen. sp.; assay: Percent suppression of parasitaemia was measured in vivo against Visceral Leishmania donovani in hamsters at 208 mg/kg of dosage level.; assay type: functional, Cricetulus griseus; method in brief: as §1
# [6] = test system: Leishmania donovani; assay: Compound was evaluated in vitro against Leishmania donovani parasite; assay type: functional, organism-based
# Method in brief: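 Axenic amastigote-like L. donovani (MHOM/SD/62/1S-CL2D), seeded at 10^6 cells/mL with or without drug, DMSO ≤1.25% (v/v), 72 h at 37 °C, 5% CO2. Tetrazolium-type dehydrogenase reagent added, further 8–12 h, absorbance at 490 nm; IC50 from four-parameter log dose-response fit.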
# [7] = test system: Cricetinae gen. sp.; assay: % suppression of parasitaemia was measured in vivo against Visceral Leishmania donovani in hamsters at 208 mg/kg of dosage level.; assay type: functional, Cricetulus griseus
# [8] = test system: Cricetinae gen. sp.; assay: % suppression of parasitaemia was measured in vivo against Visceral Leishmania donovani in hamsters at 52 mg/kg of dosage level.; assay type: functional, Cricetulus griseus
Compound,logP [1],IC50 [2] [µM],also measured
O=S(=O)(c1cc(C(F)(F)F)ccc1Cl)N1CCCC1,3.44,115,
O=S(=O)(c1cc(C(F)(F)F)ccc1F)N1CCN(c2ccccn2)CC1,2.91,> 450,
CN1CCN(S(=O)(=O)c2cc(C(F)(F)F)ccc2Cl)CC1,3.16,321,
CNS(=O)(=O)c1cc(C(F)(F)F)ccc1Cl,2.63,> 450,
NS(=O)(=O)c1cc(C(F)(F)F)ccc1Cl,1.98,> 450,
CCN(CC)CCNS(=O)(=O)c1cc(C(F)(F)F)ccc1Cl,3.85,> 450,
O=S(=O)(c1cc(C(F)(F)F)ccc1Cl)N1CCN(c2ccccn2)CC1,3.45,44,
O=S(=O)(c1cc(C(F)(F)F)ccc1N1CCCC1)N1CCCC1,3.57,23,Suppression [3]: 29%; Suppression [4]: 16%; Suppression [5]: 30%
O=[N+]([O-])c1cc(C(F)(F)F)cc([N+](=O)[O-])c1Cl [CHLORALIN],3.43,,IC50 [6]: 1.3 µM; Suppression [7]: 32%; Suppression [8]: 21%
NS(=O)(=O)c1cc(C(F)(F)F)ccc1F,1.68,> 450,
O=S(=O)(c1cc(C(F)(F)F)ccc1F)N1CCCCCC1,4.03,108,Suppression [3]: 13%; Suppression [4]: 11%; Suppression [5]: 19%
O=S(=O)(c1cc(C(F)(F)F)ccc1F)N1CCCCC1,3.47,418,
O=S(=O)(c1cc(C(F)(F)F)ccc1Cl)N1CCCCC1,4.01,110,
MEGLUMINE ANTIMONATE,,,Suppression ([3]; Cricetulus griseus): 27%; Suppression ([5]; Cricetulus griseus): 73%
O=S(=O)(c1cc(C(F)(F)F)ccc1F)N1CCCC1,2.9,> 450,
CN1CCN(S(=O)(=O)c2cc(C(F)(F)F)ccc2F)CC1,2.61,199,
CCN(CC)CCNS(=O)(=O)c1cc(C(F)(F)F)ccc1F,3.3,> 450,
O=S(=O)(c1cc(C(F)(F)F)ccc1Cl)N1CCCCCC1,4.57,56,
CNS(=O)(=O)c1cc(C(F)(F)F)ccc1F,2.08,> 450,
